According to ChEMBL document CHEMBL3351346, “Design, synthesis, structure-function relationship, bioconversion, and pharmacokinetic evaluation of ertapenem prodrugs” (J Med Chem, 2014):

How the values were obtained:
[1] = system: Canis familiaris; experiment: AUC (0 to 8 hrs) in fasted Beagle dog assessed as ertapenem level at 10 mg/kg dosed through intraduodenal route by LC-MS/MS method; type: ADME, organism-based, Canis lupus familiaris, Plasma; set-up: time < 8 hr, dose 10 mg/kg, route intraduodenal; conditions: in vivo, other
How it was run: (§1)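 Prodrugs were given intraduodenally to bypass stomach acid. Plasma was sampled at intervals over 8 h, and parent prodrug, the two monoester metabolites and ertapenem were quantified by LC-MS/MS. The lower limit of quantitation was 5 nM. AUC(0–8) was used, and it differed from AUC(0–∞) by ±20%. Vehicles were 30% Captisol or 0.5% methylcellulose, as solution or suspension depending on compound.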

[2] = Stability in human plasma assessed as compound remaining at 50 uM at 37 degC after 60 mins by LC-MS/MS method; type: ADME, cell-free; conditions: read-out: Stability
How it was run: (§2)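 Prodrugs were incubated in rat or human plasma for 60 min. Disappearance of prodrug and concomitant appearance of ertapenem were followed by LC-MS/MS, and in selected cases monoesters from partial hydrolysis were also monitored. Ertapenem itself was incubated the same way as a control.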

[3] = system: Canis familiaris; experiment: (§3) AUC (0 to 8 hrs) in fasted Beagle dog at 10 mg/kg dosed through intraduodenal route by LC-MS/MS method; type: ADME, organism-based, Canis lupus familiaris, Plasma; set-up: time < 8 hr, dose 10 mg/kg, route intraduodenal; conditions: in vivo, other, 8 h; how it was run: as §1
[4] = Stability in pH 7.4 phosphate buffer assessed as compound remaining at 50 uM after 3 hrs by LC-MS/MS method; type: physicochemical; conditions: read-out: Stability
[5] = Stability in pH 2.0 simulated gastric fluid assessed as compound degradation to beta-lactam ring open products at 1 uM after 60 mins by LC-MS/MS method; type: ADME; conditions: read-out: Drug degradation
How it was run: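 Incubation was in simulated gastric fluid (SGF, pH 2.0) for 60 min, with loss to the β-lactam ring-opened product measured by LC-MS/MS.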

[6] = system: Canis familiaris; experiment: Oral bioavailability in fasted Beagle dog assessed as ertapenem level at 10 mg/kg dosed through intraduodenal route by LC-MS/MS method; type: ADME, organism-based, Canis lupus familiaris; conditions: in vivo
How it was run: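 After intraduodenal dosing, plasma over 8 h was analysed by LC-MS/MS. Bioavailability was calculated as dose-normalized AUC of ertapenem formed from the prodrug divided by dose-normalized AUC of ertapenem dosed iv. Vehicle was 30% Captisol or 0.5% methylcellulose.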

[7] = Stability in pH 6.5 simulated gastrointestinal fluid assessed as compound remaining at 50 uM after 3 hrs by LC-MS/MS method; type: ADME; conditions: read-out: Stability
How it was run: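 Compounds at 50 μM were incubated in fasted-state simulated intestinal fluid (FaSSIF, pH 6.5) for over 3 h. Percent remaining was determined by LC-MS/MS.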

[8] = system: Canis familiaris; experiment: Oral bioavailability in fasted Beagle dog assessed as assessed as ertapenem and monoetser metabolites level at 10 mg/kg dosed through intraduodenal route by LC-MS/MS method; type: ADME, organism-based, Canis lupus familiaris; conditions: in vivo
How it was run: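 Total absorption followed intraduodenal dosing with LC-MS/MS of plasma over 8 h. It was calculated as the combined dose-normalized AUC of circulating parent prodrug, ertapenem and two monoesters, divided by dose-normalized AUC of ertapenem given iv. Vehicle was 30% Captisol or 0.5% methylcellulose.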

[9] = system: Canis familiaris; experiment: AUC (0 to 8 hrs) in fasted Beagle dog assessed as 8-OH, C-3 ester level at 10 mg/kg dosed through intraduodenal route by LC-MS/MS method; type: ADME, organism-based, Canis lupus familiaris, Plasma; set-up: time < 8 hr, dose 10 mg/kg, route intraduodenal; conditions: in vivo, other; how it was run: as §1
[10] = Stability in rat plasma assessed as compound remaining at 50 uM at 37 degC after 60 mins by LC-MS/MS method; type: ADME, cell-free; conditions: read-out: Stability; how it was run: as §2
[11] = system: Canis familiaris; experiment: AUC (0 to 8 hrs) in fasted Beagle dog assessed as 8-OH, benzoate ester level at 10 mg/kg dosed through intraduodenal route by LC-MS/MS method; type: ADME, organism-based, Canis lupus familiaris, Plasma; set-up: time < 8 hr, dose 10 mg/kg, route intraduodenal; conditions: in vivo, other; how it was run: as §1
[12] = as §3; type: ADME, organism-based, Canis lupus familiaris, Plasma; set-up: time < 8 hr, dose 10 mg/kg, route intraduodenal; conditions: Beagle, plasma; how it was run: as §1

Structure (SMILES)	AUC [1] [µM·h]	remaining at 1 h, 50 µM [2] [%]	AUC [3] [µM·h]	remaining at 3 h, 50 µM [4] [%]	degraded at 1 h, 1 µM [5] [%]	F [6] [%]	remaining at 3 h, 50 µM [7] [%]	F [8] [%]	AUC ([9]; BLD = below limit of detection)	AUC ([3]; BLD = below limit of detection)	remaining at 1 h, 50 µM [10] [%]	AUC [9] [µM·h]	AUC [11] [µM·h]	AUC(0-t) at 8 h [12] [µM·h]	AUC ([1]; BLD = below limit of detection)	F ([6]; BLD = below limit of detection)
CCC(=O)OCOC(=O)C1=C(S[C@@H]2CN[C@H](C(=O)Nc3cccc(C(=O)OCOC(=O)CC)c3)C2)[C@H](C)[C@@H]2[C@@H]([C@@H](C)O)C(=O)N12	1.6	0	–	> 95	> 25	2.9	> 95	2.9	BLD	BLD	0	–	–	–	–	–
COC(=O)C1=C(S[C@@H]2CN[C@H](C(=O)Nc3cccc(C(=O)OC)c3)C2)[C@H](C)[C@@H]2[C@@H]([C@@H](C)O)C(=O)N12	12	0	–	> 95	> 25	14.3	> 95	24.2	–	–	0	3.9	3.6	0.8	–	–
CCCOC(=O)C1=C(S[C@@H]2CN[C@H](C(=O)Nc3cccc(C(=O)OCCC)c3)C2)[C@H](C)[C@@H]2[C@@H]([C@@H](C)O)C(=O)N12	7.3	7	–	> 95	> 25	9.8	> 95	11	–	–	0	–	–	1	–	–
CCCCOC(=O)C1=C(S[C@@H]2CN[C@H](C(=O)Nc3cccc(C(=O)OCCCC)c3)C2)[C@H](C)[C@@H]2[C@@H]([C@@H](C)O)C(=O)N12	9.4	1	–	> 95	> 25	13.1	> 95	16.9	–	–	2	–	–	2.8	–	–
CCCCCCCCOC(=O)C1=C(S[C@@H]2CN[C@H](C(=O)Nc3cccc(C(=O)OCCCCCCCC)c3)C2)[C@H](C)[C@@H]2[C@@H]([C@@H](C)O)C(=O)N12	–	80	–	> 95	> 25	–	> 95	1.1	–	–	4	–	–	0.6	BLD	BLD
CCOC(=O)C1=C(S[C@@H]2CN[C@H](C(=O)Nc3cccc(C(=O)OCC)c3)C2)[C@H](C)[C@@H]2[C@@H]([C@@H](C)OC(C)=O)C(=O)N12	11.3	37	–	> 95	> 25	15.4	> 95	23.3	–	–	0	1.8	2.2	< 0.1	–	–
CCOC(=O)C1=C(S[C@@H]2CN[C@H](C(=O)Nc3cccc(C(=O)OCC)c3)C2)[C@H](C)[C@@H]2[C@@H]([C@@H](C)OC(=O)CC)C(=O)N12	9.1	22	–	> 95	> 25	12.6	> 95	20.2	–	BLD	0	1.3	1.6	–	–	–
CCOC(=O)C1=C(S[C@@H]2CN[C@H](C(=O)Nc3cccc(C(=O)OCC)c3)C2)[C@H](C)[C@@H]2[C@@H]([C@@H](C)OC(=O)[C@@H](N)C(C)C)C(=O)N12	6.5	38	–	> 95	> 25	9.7	> 95	14.9	–	BLD	0	0.9	1	–	–	–
Cc1oc(=O)oc1COC(=O)N1C[C@@H]2C[C@H]1C(=O)Nc1cccc(c1)C(=O)OCc1oc(=O)oc1COC(=O)C1=C(S2)[C@H](C)[C@@H]2[C@@H]([C@@H](C)O)C(=O)N12	–	0	–	> 95	> 25	–	> 95	–	–	–	0	–	–	–	–	–
CCOC(=O)C1=C(S[C@H]2C[C@@H](C(=O)Nc3cccc(C(=O)OCC)c3)N(C(=O)OCc3oc(=O)oc3C)C2)[C@H](C)[C@@H]2[C@@H]([C@@H](C)O)C(=O)N12	3.4	9	–	> 95	> 25	6.4	> 95	14.4	–	BLD	0	0.7	3.1	–	–	–

Results, then the compound that gave them:

AUC [1] [µM·h]	remaining at 1 h, 50 µM [2] [%]	AUC [3] [µM·h]	remaining at 3 h, 50 µM [4] [%]	degraded at 1 h, 1 µM [5] [%]	F [6] [%]	remaining at 3 h, 50 µM [7] [%]	F [8] [%]	AUC ([9]; BLD = below limit of detection)	AUC ([3]; BLD = below limit of detection)	remaining at 1 h, 50 µM [10] [%]	AUC [9] [µM·h]	AUC [11] [µM·h]	AUC(0-t) at 8 h [12] [µM·h]	AUC ([1]; BLD = below limit of detection)	F ([6]; BLD = below limit of detection)	Structure (SMILES)
0.4	34	0.1	> 95	> 25	0.5	> 95	0.7	–	–	–	–	–	–	–	–	C[C@@H](O)[C@H]1C(=O)N2C3=C(S[C@@H]4CN[C@@H](C4)C(=O)Nc4cccc(c4)C(=O)OCCCOC3=O)[C@H](C)[C@H]12
–	21	–	> 95	> 25	–	> 95	–	–	–	0	–	–	–	–	–	C[C@@H](O)[C@H]1C(=O)N2C3=C(S[C@@H]4CN[C@@H](C4)C(=O)Nc4cccc(c4)C(=O)OC/C=C\COC3=O)[C@H](C)[C@H]12
0.7	0	–	> 95	> 25	1	> 95	1	–	BLD	0	–	–	–	–	–	C[C@@H](O)[C@H]1C(=O)N2C3=C(S[C@@H]4CN[C@@H](C4)C(=O)Nc4cccc(c4)C(=O)OCc4oc(=O)oc4COC3=O)[C@H](C)[C@H]12
–	20	–	> 95	> 25	–	> 95	–	–	–	0	–	–	–	–	–	Cc1oc(=O)oc1COC(=O)N1C[C@@H]2C[C@H]1C(=O)Nc1cccc(c1)C(=O)OC/C=C\COC(=O)C1=C(S2)[C@H](C)[C@@H]2[C@@H]([C@@H](C)O)C(=O)N12
–	17	–	> 95	> 25	–	> 95	–	–	–	0	–	–	–	–	–	Cc1oc(=O)oc1COC(=O)N1C[C@@H]2C[C@H]1C(=O)Nc1cccc(c1)C(=O)OC/C=C/COC(=O)C1=C(S2)[C@H](C)[C@@H]2[C@@H]([C@@H](C)O)C(=O)N12
–	60	–	> 95	> 25	–	> 95	–	–	–	0	–	–	–	–	–	C[C@@H](O)[C@H]1C(=O)N2C3=C(S[C@@H]4CN[C@@H](C4)C(=O)Nc4cccc(c4)C(=O)OCOCOC3=O)[C@H](C)[C@H]12
10.1	30	–	> 95	> 25	13.4	> 95	16	–	–	0	–	–	0.1	–	–	CC(=O)O[C@H](C)[C@H]1C(=O)N2C3=C(S[C@@H]4CN[C@@H](C4)C(=O)Nc4cccc(c4)C(=O)OCOCOC3=O)[C@H](C)[C@H]12
